Assay results: ChEMBL document CHEMBL5055631, “Antitumor properties of novel sesquiterpene lactone analogs as NFκB inhibitors that bind to the IKKβ ubiquitin-like domain (ULD)” (Eur J Med Chem, 2021)
Calls of active or inactive are those of the source. The rule behind the calls is not given here.

What was measured:
SR = assay: Anticancer activity against human SR cells assessed as cell growth inhibition incubated for 48 hrs by SRB method; type: functional
How it was run: (§1)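 NCI-60 panel (DTP). Cells in RPMI 1640 with 5% FBS, 2 mM L-glutamine, seeded at 5,000–40,000 per well by doubling time and preincubated 24 h at 37 °C, 5% CO2. Time-zero plates TCA-fixed. DMSO stocks diluted in medium with gentamicin, tested at 100 μM, 10 μM, 1 μM, 0.1 μM and 10 nM for 48 h. Cells fixed with cold TCA, stained with SRB, absorbance read at 515 nm.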

OV-MD-231 [1] = assay: Antiproliferative activity against human OV-MD-231 cells assessed as inhibition of cell proliferation at 0.5 to 5 uM measured over 4 to 5 days by bromodeoxyuridine incorporation assay; type: functional, cell-based; settings: dose 0.5-5 µM, time 4-5 day
How it was run: (§2)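 Seeded at 500–1000 cells/well, with treatment started one day after plating. Cells were exposed to a range of concentrations for 4–5 days, six wells per condition, and proliferation was read by BrdU incorporation ELISA. Data average two experiments of six technical replicates, and 2–4 biological replicates were run.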

TMD-231 = assay: Antiproliferative activity against human TMD-231 cells assessed as inhibition of cell proliferation at 0.5 to 5 uM measured over 4 to 5 days by bromodeoxyuridine incorporation assay; type: functional, cell-based; settings: dose 0.5-5 µM, time 4-5 day; how it was run: as §2
HL-60(TB) = assay: Anticancer activity against human HL-60(TB) cells assessed as cell growth inhibition incubated for 48 hrs by SRB method; type: functional
NCI-H460 = assay: Anticancer activity against human NCI-H460 cells assessed as cell growth inhibition incubated for 48 hrs by SRB method; type: functional; how it was run: as §1
HCT-116 = assay: Anticancer activity against human HCT-116 cells assessed as cell growth inhibition incubated for 48 hrs by SRB method; type: functional; how it was run: as §1
KM12 = assay: Anticancer activity against human KM12 cells assessed as cell growth inhibition incubated for 48 hrs by SRB method; type: functional; how it was run: as §1
SNB-19 = assay: Anticancer activity against human SNB-19 cells assessed as cell growth inhibition incubated for 48 hrs by SRB method; type: functional; how it was run: as §1
SNB-75 = assay: Anticancer activity against human SNB-75 cells assessed as cell growth inhibition incubated for 48 hrs by SRB method; type: functional
Malme-3M = assay: Anticancer activity against human MALME-3M cells assessed as cell growth inhibition incubated for 48 hrs by SRB method; type: functional
UACC-62 = assay: Anticancer activity against human UACC-62 cells assessed as cell growth inhibition incubated for 48 hrs by SRB method; type: functional
How it was run: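 NCI-60 panel, SRB assay. Cells grown in RPMI 1640 with 5% FBS and 2 mM L-glutamine, seeded at 5,000–40,000 cells/well depending on doubling time, and preincubated 24 h at 37 °C with 5% CO2. Time-zero plates were TCA-fixed. Compounds came from DMSO stocks and were tested at 100 μM, 10 μM, 1 μM, 0.1 μM and 10 nM for 48 h. Cells were fixed with cold TCA and stained with 0.4% SRB, and the dye was solubilized in 10 mM Tris base with A515 read.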

OVCAR-5 = assay: Anticancer activity against human OVCAR-5 cells assessed as cell growth inhibition incubated for 48 hrs by SRB method; type: functional
786-0 = assay: Anticancer activity against human 786-0 cells assessed as cell growth inhibition incubated for 48 hrs by SRB method; type: functional; how it was run: as §1
MCF7 = assay: Anticancer activity against human MCF7 cells assessed as cell growth inhibition incubated for 48 hrs by SRB method; type: functional; how it was run: as §1
MDA-MB-231 = assay: Anticancer activity against human MDA-MB-231 cells assessed as cell growth inhibition incubated for 48 hrs by SRB method; type: functional; how it was run: as §1
[2] = biological target: Inhibitor of nuclear factor kappa-B kinase subunit beta (Homo sapiens) (UniProt O14920); assay: Inhibition of IKKbeta-mediated NFkappaB activation in human M9-ENL1 cells assessed as inhibition of phosphorylation of p65 at SER-536 residue at 2.5 to 10 uM by immunoblotting analysis; type: cell-based; settings: dose 2.5-10 µM
Sequence of Inhibitor of nuclear factor kappa-B kinase subunit beta (Homo sapiens) (O14920 whole entry): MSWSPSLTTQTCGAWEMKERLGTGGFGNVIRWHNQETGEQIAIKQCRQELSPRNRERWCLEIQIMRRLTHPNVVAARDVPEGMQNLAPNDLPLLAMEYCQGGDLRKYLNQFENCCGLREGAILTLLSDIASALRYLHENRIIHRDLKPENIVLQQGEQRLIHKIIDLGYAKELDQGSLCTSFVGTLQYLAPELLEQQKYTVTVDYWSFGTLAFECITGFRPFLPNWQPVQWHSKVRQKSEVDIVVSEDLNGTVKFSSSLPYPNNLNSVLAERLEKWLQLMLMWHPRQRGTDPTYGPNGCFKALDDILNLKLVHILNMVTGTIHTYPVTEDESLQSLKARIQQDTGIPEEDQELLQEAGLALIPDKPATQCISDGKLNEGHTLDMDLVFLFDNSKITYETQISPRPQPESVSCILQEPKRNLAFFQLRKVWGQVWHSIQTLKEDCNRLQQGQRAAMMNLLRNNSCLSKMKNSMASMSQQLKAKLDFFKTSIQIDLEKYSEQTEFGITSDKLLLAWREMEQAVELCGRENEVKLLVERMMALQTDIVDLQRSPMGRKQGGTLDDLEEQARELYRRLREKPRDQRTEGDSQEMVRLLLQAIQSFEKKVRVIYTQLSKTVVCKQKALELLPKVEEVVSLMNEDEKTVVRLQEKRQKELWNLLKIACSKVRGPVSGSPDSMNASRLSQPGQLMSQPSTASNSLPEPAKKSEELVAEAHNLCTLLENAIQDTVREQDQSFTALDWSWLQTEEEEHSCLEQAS
How it was run: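 Primary M9-ENL AML cells were exposed for 6 h to 2.5, 5.0 and 10 μM, with PTL as reference. Lysates were run on 8–10% SDS-PAGE and transferred to PVDF. Blots were blocked in 5% milk/TBST and probed for phospho-p65 (Ser536). Analyses were done in triplicate.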

SUM149PT = assay: Antiproliferative activity against human SUM149PT cells assessed as inhibition of cell proliferation measured over 4 to 5 days by bromodeoxyuridine incorporation assay; type: functional, cell-based; how it was run: as §2
[3] = biological target: Transcription factor p65 (Homo sapiens) (UniProt Q04206); assay: Inhibition of TNFalpha-induced phosphorylation of p65 in human SUM149PT cells at 2 uM by ELISA assay; type: cell-based
Sequence of Transcription factor p65 (Homo sapiens) (Q04206 whole entry): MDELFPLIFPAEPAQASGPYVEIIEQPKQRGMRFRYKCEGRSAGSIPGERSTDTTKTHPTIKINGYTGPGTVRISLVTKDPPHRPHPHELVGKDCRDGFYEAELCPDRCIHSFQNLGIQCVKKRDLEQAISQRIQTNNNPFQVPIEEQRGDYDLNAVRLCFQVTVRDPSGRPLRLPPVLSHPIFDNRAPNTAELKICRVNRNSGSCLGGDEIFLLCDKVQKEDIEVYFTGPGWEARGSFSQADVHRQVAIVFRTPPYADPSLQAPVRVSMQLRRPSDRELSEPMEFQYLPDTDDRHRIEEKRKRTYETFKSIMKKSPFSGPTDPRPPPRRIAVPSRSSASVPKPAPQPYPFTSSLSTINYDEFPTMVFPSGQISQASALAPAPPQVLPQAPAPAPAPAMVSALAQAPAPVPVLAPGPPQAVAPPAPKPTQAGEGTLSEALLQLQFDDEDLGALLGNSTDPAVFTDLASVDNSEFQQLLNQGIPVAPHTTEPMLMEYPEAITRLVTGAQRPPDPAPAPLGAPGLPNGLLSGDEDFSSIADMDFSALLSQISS

[4] = biological target: Transcription factor p65 (Homo sapiens) (UniProt Q04206); assay: Inhibition of TNFalpha-induced p65 phosphorylation in human OV-MD-231 cells at 2 uM by ELISA assay; type: cell-based
[5] = biological target: Inhibitor of nuclear factor kappa-B kinase subunit alpha (Homo sapiens) (UniProt O15111); assay: Inhibition of TNFalpha-induced IkKalpha in human SUM149PT cells at 0.5 to 2 uM by ELISA assay; type: cell-based; settings: dose 0.5-2 µM
Sequence of Inhibitor of nuclear factor kappa-B kinase subunit alpha (Homo sapiens) (O15111 whole entry): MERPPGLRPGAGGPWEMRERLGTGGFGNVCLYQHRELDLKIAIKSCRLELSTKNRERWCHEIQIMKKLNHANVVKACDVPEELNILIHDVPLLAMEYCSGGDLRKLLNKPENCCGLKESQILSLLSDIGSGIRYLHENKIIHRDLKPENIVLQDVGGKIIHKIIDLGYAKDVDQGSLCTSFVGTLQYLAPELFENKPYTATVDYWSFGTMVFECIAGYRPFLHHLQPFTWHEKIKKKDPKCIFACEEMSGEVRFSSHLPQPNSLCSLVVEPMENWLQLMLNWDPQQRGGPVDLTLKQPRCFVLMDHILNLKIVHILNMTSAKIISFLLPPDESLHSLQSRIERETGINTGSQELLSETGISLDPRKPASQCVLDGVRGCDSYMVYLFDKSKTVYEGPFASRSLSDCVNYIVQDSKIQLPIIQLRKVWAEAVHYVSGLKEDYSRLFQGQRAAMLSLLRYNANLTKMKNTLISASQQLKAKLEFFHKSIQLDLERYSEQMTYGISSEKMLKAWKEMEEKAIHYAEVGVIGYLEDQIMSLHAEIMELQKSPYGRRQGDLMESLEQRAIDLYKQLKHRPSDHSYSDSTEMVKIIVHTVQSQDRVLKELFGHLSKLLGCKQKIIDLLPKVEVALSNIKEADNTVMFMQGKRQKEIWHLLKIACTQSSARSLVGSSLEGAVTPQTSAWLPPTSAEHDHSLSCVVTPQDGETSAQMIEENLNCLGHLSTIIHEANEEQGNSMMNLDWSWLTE

OV-MD-231 [6] = assay: Inhibition of NFkB binding with DNA in human […] cells assessed as reduction in NFkB-DNA binding at 2 uM measured over 3 hrs by electrophoretic mobility shift assay; type: cell-based
How it was run: (§3)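 Cells were exposed to 0.5 and 2.0 μM for 3 h. EMSA was run on whole-cell lysates with 32P-labelled probes carrying NF-κB binding sites, and an SP-1 probe served as the specificity control.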

[7] = biological target: Nuclear factor NF-kappa-B p100 subunit (Homo sapiens) (UniProt Q00653); assay: Inhibition of NFkB binding with DNA in human SUM149PT cells assessed as reduction in NFkB-DNA binding at 2 uM measured over 3 hrs by electrophoretic mobility shift assay; type: cell-based; how it was run: as §3
Sequence of Nuclear factor NF-kappa-B p100 subunit (Homo sapiens) (Q00653 whole entry): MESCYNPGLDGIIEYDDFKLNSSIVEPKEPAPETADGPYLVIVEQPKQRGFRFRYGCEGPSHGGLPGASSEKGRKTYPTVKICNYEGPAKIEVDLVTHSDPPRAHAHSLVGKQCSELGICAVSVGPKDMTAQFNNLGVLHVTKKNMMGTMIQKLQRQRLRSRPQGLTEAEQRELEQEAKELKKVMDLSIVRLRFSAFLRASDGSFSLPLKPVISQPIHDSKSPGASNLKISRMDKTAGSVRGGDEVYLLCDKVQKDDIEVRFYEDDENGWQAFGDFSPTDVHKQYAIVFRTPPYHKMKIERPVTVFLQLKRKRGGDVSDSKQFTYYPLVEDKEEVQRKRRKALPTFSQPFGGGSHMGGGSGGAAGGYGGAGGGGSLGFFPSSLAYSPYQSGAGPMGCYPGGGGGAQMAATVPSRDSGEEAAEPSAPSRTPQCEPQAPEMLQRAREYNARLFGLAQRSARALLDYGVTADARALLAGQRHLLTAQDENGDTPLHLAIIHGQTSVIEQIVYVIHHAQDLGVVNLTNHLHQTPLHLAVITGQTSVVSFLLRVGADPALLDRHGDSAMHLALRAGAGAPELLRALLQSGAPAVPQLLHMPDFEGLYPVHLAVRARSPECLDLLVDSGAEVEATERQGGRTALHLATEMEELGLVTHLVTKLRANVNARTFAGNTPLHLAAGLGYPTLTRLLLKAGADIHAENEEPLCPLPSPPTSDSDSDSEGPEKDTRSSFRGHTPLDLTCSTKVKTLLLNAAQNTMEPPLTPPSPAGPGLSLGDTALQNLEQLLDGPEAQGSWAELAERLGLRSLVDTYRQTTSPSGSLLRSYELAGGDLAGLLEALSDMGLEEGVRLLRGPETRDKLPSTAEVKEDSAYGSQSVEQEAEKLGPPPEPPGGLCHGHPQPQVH

NCI-H322M = assay: Anticancer activity against human NCI-H322M cells assessed as cell growth inhibition incubated for 48 hrs by SRB method; type: functional; how it was run: as §1
OVCAR-3 = assay: Anticancer activity against human OVCAR-3 cells assessed as cell growth inhibition incubated for 48 hrs by SRB method; type: functional; how it was run: as §1

SMILES	GI50 (SR)	GI50 (HL-60(TB))	GI50 (NCI-H460)	GI50 (HCT-116)	GI50 (KM12)	GI50 (SNB-19)	GI50 (SNB-75)	GI50 (Malme-3M)	GI50 (UACC-62)	GI50 (OVCAR-5)	GI50 (786-0)	GI50 (MCF7)	GI50 (MDA-MB-231)	GI50 (NCI-H322M)	further results
C=C1C(=O)O[C@H]2[C@H]1CC/C(COC(=O)NCc1ccc(OC)cc1)=C\CC[C@@]1(C)O[C@@H]21	0.3 µM	0.26 µM	2.74 µM	0.19 µM	2.35 µM	0.7 µM	0.74 µM	0.2 µM	2.86 µM	0.28 µM	0.49 µM	1.87 µM	0.37 µM	–	inhibition (OV-MD-231 [1]): Active; inhibition (TMD-231): Active; inhibition [2]: inactive; IC50 (SUM149PT): < 1 µM; inhibition [3]: Active; inhibition [4]: Active; inhibition [5]: Active; inhibition (OV-MD-231 [6]): inactive; inhibition [7]: inactive
C=C1C(=O)O[C@H]2[C@H]1CC/C(COC(=O)NCCc1ccc(OC)cc1)=C\CC[C@@]1(C)O[C@@H]21	2.07 µM	2.34 µM	12.2 µM	1.34 µM	8.36 µM	8.65 µM	4.09 µM	2.44 µM	1.71 µM	2.19 µM	2.77 µM	8.08 µM	1.92 µM	12.6 µM	–
C=C1C(=O)O[C@H]2[C@H]1CC/C(COC(=O)NCc1cc(OC)cc(OC)c1)=C\CC[C@@]1(C)O[C@@H]21	0.32 µM	1.69 µM	3.01 µM	0.77 µM	2.8 µM	5.32 µM	1.99 µM	1.86 µM	1.2 µM	1.01 µM	1.6 µM	2.72 µM	0.72 µM	4.72 µM	GI50 (OVCAR-3): 0.66 µM
C=C1C(=O)O[C@H]2[C@H]1CC/C(COC(=O)NCc1ccccc1OC)=C\CC[C@@]1(C)O[C@@H]21	0.67 µM	1.61 µM	3.73 µM	0.54 µM	3.53 µM	1.57 µM	2.44 µM	1.89 µM	1.84 µM	0.87 µM	2.45 µM	3.13 µM	0.69 µM	–	–
